According to ChEMBL document CHEMBL1255303, “In vitro and in vivo antifungal activities of T-2307, a novel arylamidine” (2008):
Converted amounts (≈) assume the structure as drawn.

Tests used:
Format in all cases: functional
[1] = tested on: Candida albicans; assay: Antifungal activity against Candida albicans ATCC 10261 after 48 hrs by broth microdilution method; conditions: ATCC 10261, 48 h
How it was run: (§1)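 CLSI M27-A2 (yeasts) / M38-A (moulds) broth microdilution in RPMI 1640 buffered to pH 7.0 with 0.165 M MOPS. Malassezia furfur got the same medium supplemented with glucose, bile salts, glycerol, glycerol monostearate and Tween 20. Final inoculum 0.65 × 10^3–2.5 × 10^3 CFU/ml for yeasts and 0.87 × 10^4–3.8 × 10^4 CFU/ml for filamentous fungi. Incubation at 35°C except M. racemosus and F. solani, which were held at 30°C.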

[2] = tested on: Candida albicans; assay: Antifungal activity against Candida albicans ATCC 24433 after 48 hrs by broth microdilution method; conditions: ATCC 24433, 48 h
How it was run: (§2)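 CLSI M27-A2 (yeasts) or M38-A (A. fumigatus) broth microdilution in RPMI 1640 buffered to pH 7.0 with 0.165 M MOPS. Final inocula were 0.65–2.5 × 10^3 CFU/ml for yeasts and 0.87–3.8 × 10^4 CFU/ml for filamentous fungi. Incubation was at 35°C for about 48 h (72 h for C. neoformans). MIC was the lowest concentration giving a prominent (~50%) turbidity drop versus growth control; amphotericin B required complete inhibition.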

[3] = tested on: Candida albicans; assay: Antifungal activity against Candida albicans ATCC 90028 after 48 hrs by broth microdilution method; conditions: ATCC 90028, 48 h; how it was run: as §1
[4] = tested on: Candida dubliniensis; assay: Antifungal activity against Candida dubliniensis ATCC MYA-577 after 48 hrs by broth microdilution method; conditions: ATCC MYA-577, 48 h; how it was run: as §1
[5] = tested on: Nakaseomyces glabratus; assay: Antifungal activity against Candida glabrata ATCC 90030 after 48 hrs by broth microdilution method; conditions: ATCC 90030, 48 h; how it was run: as §1
[6] = tested on: Candida parapsilosis; assay: Antifungal activity against Candida parapsilosis NBRC 10219 after 48 hrs by broth microdilution method; conditions: Lodderomyces parapsilosis, NBRC 10219, 48 h; how it was run: as §2
[7] = tested on: Candida tropicalis; assay: Antifungal activity against Candida tropicalis IFO 1400 after 48 hrs by broth microdilution method; conditions: IFO 1400, 48 h; how it was run: as §1
[8] = tested on: Cryptococcus neoformans; assay: Antifungal activity against Cryptococcus neoformans ATCC 90113 after 72 hrs by broth microdilution method; conditions: ATCC 90113, 72 h; how it was run: as §1
[9] = tested on: Malassezia furfur; assay: Antifungal activity against Malassezia furfur NBRC 0656 after 48 hrs by broth microdilution method; conditions: NBRC 0656, 48 h; how it was run: as §1
[10] = tested on: Trichosporon asahii; assay: Antifungal activity against Trichosporon asahii JCM 2466 after 48 hrs by broth microdilution method; conditions: JCM 2466, 48 h; how it was run: as §1
[11] = tested on: Aspergillus fumigatus; assay: Antifungal activity against Aspergillus fumigatus ATCC 16424 after 48 hrs by broth microdilution method; conditions: ATCC 16424, 48 h; how it was run: as §2
[12] = tested on: Aspergillus fumigatus; assay: Antifungal activity against Aspergillus fumigatus TIMM 0063 after 48 hrs by broth microdilution method; conditions: TIMM 0063, 48 h; how it was run: as §1
[13] = tested on: Aspergillus nidulans; assay: Antifungal activity against Aspergillus nidulans NBRC 33017 after 48 hrs by broth microdilution method; conditions: NBRC 33017, 48 h; how it was run: as §1
[14] = tested on: Aspergillus terreus; assay: Antifungal activity against Aspergillus terreus NBRC 33026 after 48 hrs by broth microdilution method; conditions: NBRC 33026, 48 h; how it was run: as §1
[15] = tested on: Scedosporium boydii; assay: Antifungal activity against Pseudallescheria boydii NBRC 32229 after 72 hrs by broth microdilution method; conditions: NBRC 32229, 72 h; how it was run: as §1
[16] = tested on: Lichtheimia corymbifera; assay: Antifungal activity against Absidia corymbifera NBRC 4009 after 24 hrs by broth microdilution method; conditions: NBRC 4009, 24 h; how it was run: as §1
[17] = tested on: Mucor racemosus; assay: Antifungal activity against Mucor racemosus NBRC5403 after 24 hrs by broth microdilution method; conditions: NBRC5403, 24 h
[18] = tested on: Trichophyton rubrum; assay: Antifungal activity against Trichophyton rubrum NBRC 5467 after 72 hrs by broth microdilution method; conditions: NBRC 5467, 72 h; how it was run: as §1
[19] = tested on: Candida albicans; assay: Antifungal activity against Candida albicans ATCC 96901 after 47 hrs by broth microdilution method; conditions: ATCC 96901, 47 h
How it was run: (§3)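 Fluconazole-resistant or susceptible-dose-dependent ATCC C. albicans strains were tested by CLSI M27-A2 broth microdilution in RPMI 1640–0.165 M MOPS, pH 7.0, with a final inoculum of 1.1–1.5 × 10^3 CFU/ml at 35°C for about 47 h. MIC was the lowest concentration with a prominent (~50%) turbidity decrease relative to growth control; amphotericin B was read at complete inhibition.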

[20] = tested on: Candida albicans; assay: Antifungal activity against Candida albicans ATCC MYA-573 after 47 hrs by broth microdilution method; conditions: ATCC MYA-573, 47 h; how it was run: as §3
[21] = tested on: Candida albicans; assay: Antifungal activity against Candida albicans ATCC MYA-1003 after 47 hrs by broth microdilution method; conditions: ATCC MYA-1003, 47 h; how it was run: as §3
[22] = tested on: Candida albicans; assay: Antifungal activity against Candida albicans clinical isolates after 48 hrs by broth microdilution method
How it was run: (§4)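 Clinical isolates from Japanese hospitals or culture collections were tested by broth microdilution in RPMI 1640-MOPS. Inoculum was 0.57 × 10^3–2.5 × 10^3 CFU/ml for yeasts and 0.4 × 10^4–3.3 × 10^4 CFU/ml for filamentous fungi. Incubation was at 35°C for about 48 h, or 72 h where footnoted. Results were summarised as MIC range, MIC50 and MIC90.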

[23] = tested on: Pichia kudriavzevii; assay: Antifungal activity against Candida krusei clinical isolates after 48 hrs by broth microdilution method
How it was run: (§5)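 Japanese hospital Candida isolates were tested by CLSI M27-A2 broth microdilution in RPMI 1640–MOPS, pH 7.0, with inocula of 0.57–2.5 × 10^3 CFU/ml at 35°C for about 48 h. Inocula came from 24-h potato dextrose agar cultures. MIC was the lowest concentration with about 50% turbidity reduction versus growth control (complete inhibition for amphotericin B). Range, MIC50 and MIC90 were reported.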

[24] = tested on: Candida parapsilosis; assay: Antifungal activity against Candida parapsilosis clinical isolates after 48 hrs by broth microdilution method; conditions: Lodderomyces parapsilosis; how it was run: as §5
[25] = tested on: Candida tropicalis; assay: Antifungal activity against Candida tropicalis clinical isolates after 48 hrs by broth microdilution method; how it was run: as §4
[26] = tested on: Cryptococcus neoformans; assay: Antifungal activity against Cryptococcus neoformans clinical isolates after 72 hrs by broth microdilution method; how it was run: as §4
[27] = tested on: Aspergillus fumigatus; assay: Antifungal activity against Aspergillus fumigatus clinical isolates after 48 hrs by broth microdilution method; how it was run: as §4

## OC(Cn1cncn1)(Cn1cncn1)c1ccc(F)cc1F [FLUCONAZOLE]
[1]
  MFC: > 64 µg/mL
  MIC: 0.125 µg/mL (≈ 0.408 µM)
[2]
  MFC: > 64 µg/mL
  MIC: 0.125 µg/mL (≈ 0.408 µM)
[3]
  MFC: > 64 µg/mL
  MIC: 0.125 µg/mL (≈ 0.408 µM)
[4]
  MFC: > 64 µg/mL
  MIC: 0.125 µg/mL (≈ 0.408 µM)
[5]
  MFC: > 64 µg/mL
  MIC: 8 µg/mL (≈ 26.1 µM)
[6]
  MFC: > 64 µg/mL
  MIC: 1 µg/mL (≈ 3.27 µM)
[7]
  MFC: > 64 µg/mL
  MIC: 2 µg/mL (≈ 6.53 µM)
[8]
  MFC: > 64 µg/mL
  MIC: 4 µg/mL (≈ 13.1 µM)
[9]
  MFC: > 64 µg/mL
  MIC: 4 µg/mL (≈ 13.1 µM)
[10]
  MFC: > 64 µg/mL
  MIC: 1 µg/mL (≈ 3.27 µM)
[11]
  MFC: > 64 µg/mL
  MIC: > 64 µg/mL
[12]
  MFC: > 64 µg/mL
  MIC: > 64 µg/mL
[13]
  MFC: > 64 µg/mL
  MIC: 64 µg/mL (≈ 209 µM)
[14]
  MFC: > 64 µg/mL
  MIC: > 64 µg/mL
[15]
  MFC: > 64 µg/mL
  MIC: 16 µg/mL (≈ 52.2 µM)
[16]
  MFC: > 64 µg/mL
  MIC: > 64 µg/mL
[17]
  MFC: > 64 µg/mL
  MIC: > 64 µg/mL
[18]
  MFC: > 64 µg/mL
  MIC: 0.25 µg/mL (≈ 0.816 µM)
[19]
  MIC: > 64 µg/mL
[20]
  MIC: > 64 µg/mL
[21]
  MIC: 64 µg/mL (≈ 209 µM)
[22]
  MIC: 0.125 µg/mL (≈ 0.408 µM)
  MIC50: 0.125 µg/mL (≈ 0.408 µM)
  MIC90: 0.25 µg/mL (≈ 0.816 µM)
[23]
  MIC50: 64 µg/mL (≈ 209 µM)
  MIC90: 64 µg/mL (≈ 209 µM)
[24]
  MIC50: 0.5 µg/mL (≈ 1.63 µM)
  MIC90: 1 µg/mL (≈ 3.27 µM)
[25]
  MIC50: 0.5 µg/mL (≈ 1.63 µM)
  MIC90: 1 µg/mL (≈ 3.27 µM)
[26]
  MIC50: 2 µg/mL (≈ 6.53 µM)
  MIC90: 4 µg/mL (≈ 13.1 µM)
[27]
  MIC: > 64 µg/mL
  MIC50: > 64 µg/mL
  MIC90: > 64 µg/mL

## C[C@@H](c1ncncc1F)[C@](O)(Cn1cncn1)c1ccc(F)cc1F [VORICONAZOLE]
[1]
  MFC: > 64 µg/mL
  MIC: 0.0039 µg/mL (≈ 0.0112 µM)
[2]
  MFC: > 64 µg/mL
  MIC: 0.0078 µg/mL (≈ 0.0223 µM)
[3]
  MFC: > 64 µg/mL
  MIC: 0.0039 µg/mL (≈ 0.0112 µM)
[4]
  MFC: > 64 µg/mL
  MIC: 0.0078 µg/mL (≈ 0.0223 µM)
[5]
  MFC: > 64 µg/mL
  MIC: 0.25 µg/mL (≈ 0.716 µM)
[6]
  MFC: > 64 µg/mL
  MIC: 0.0313 µg/mL (≈ 0.0896 µM)
[7]
  MFC: > 64 µg/mL
  MIC: 0.0625 µg/mL (≈ 0.179 µM)
[8]
  MFC: > 64 µg/mL
  MIC: 0.0625 µg/mL (≈ 0.179 µM)
[9]
  MFC: > 64 µg/mL
  MIC: 0.0625 µg/mL (≈ 0.179 µM)
[10]
  MFC: > 64 µg/mL
  MIC: 0.0625 µg/mL (≈ 0.179 µM)
[11]
  MFC: 32 µg/mL (≈ 91.6 µM)
  MIC: 0.25 µg/mL (≈ 0.716 µM)
[12]
  MFC: 1 µg/mL (≈ 2.86 µM)
  MIC: 1 µg/mL (≈ 2.86 µM)
[13]
  MFC: 0.25 µg/mL (≈ 0.716 µM)
  MIC: 0.125 µg/mL (≈ 0.358 µM)
[14]
  MFC: 32 µg/mL (≈ 91.6 µM)
  MIC: 0.5 µg/mL (≈ 1.43 µM)
[15]
  MFC: > 64 µg/mL
  MIC: 1 µg/mL (≈ 2.86 µM)
[16]
  MFC: > 64 µg/mL
  MIC: 32 µg/mL (≈ 91.6 µM)
[17]
  MFC: > 64 µg/mL
  MIC: > 64 µg/mL
[18]
  MFC: > 64 µg/mL
  MIC: 0.0313 µg/mL (≈ 0.0896 µM)
[19]
  MIC: 0.5 µg/mL (≈ 1.43 µM)
[20]
  MIC: 0.25 µg/mL (≈ 0.716 µM)
[21]
  MIC: 0.5 µg/mL (≈ 1.43 µM)
[22]
  MIC: 0.0039 µg/mL (≈ 0.0112 µM)
  MIC50: 0.0039 µg/mL (≈ 0.0112 µM)
  MIC90: 0.0078 µg/mL (≈ 0.0223 µM)
[23]
  MIC50: 0.5 µg/mL (≈ 1.43 µM)
  MIC90: 0.5 µg/mL (≈ 1.43 µM)
[24]
  MIC50: 0.0156 µg/mL (≈ 0.0447 µM)
  MIC90: 0.0313 µg/mL (≈ 0.0896 µM)
[25]
  MIC50: 0.0625 µg/mL (≈ 0.179 µM)
  MIC90: 0.0625 µg/mL (≈ 0.179 µM)
[26]
  MIC50: 0.0313 µg/mL (≈ 0.0896 µM)
  MIC90: 0.0625 µg/mL (≈ 0.179 µM)
[27]
  MIC50: 1 µg/mL (≈ 2.86 µM)
  MIC90: 1 µg/mL (≈ 2.86 µM)
